The nature of series [1]: Aqueous solubility at pH 7.4. It counts as physicochemical.
Series [2] is described as follows: Aqueous stability of the compound. The format is physicochemical. To be noted: buffer. Summed up: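 The compound was dissolved in water at 50 mM and held at pH 5 and at pH 9 for 8 h at room temperature. Remaining intact compound was measured by UV-HPLC.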
Series [3] has as its system Oesophagostomum dentatum. Kind of series: Anthelmintic activity against Oesophagostomum dentatum infected pig assessed as reduction in fecal egg shedding. It counts as functional.
Series [4] has as its system Oesophagostomum dentatum. Kind of series: Anthelmintic activity against Oesophagostomum dentatum infected pig assessed as worm burden reduction. The format is functional.
A short description of series [5]: Cmax in pig at 5.0 mg/kg, po. On the set-up: dose 5 mg/kg, route oral. As to conditions: in vivo. The format is ADME, organism-based, Sus scrofa. Summed up: (§1)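 Swine received a single oral dose of 5.0 mg/kg, given as an aqueous solution or suspension. Plasma levels of fenbendazole, fenbendazole sulfoxide and fenbendazole sulfone were measured over time. Cmax, Tmax and AUC were derived for each analyte.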

Series [6] deals with Sus scrofa. The series can be described thus: Tmax in pig at 5.0 mg/kg, po assessed as fenbendazole sulfone level. The format is ADME, organism-based. On the set-up: dose 5 mg/kg, route oral. As to conditions: in vivo. In outline:
as §1

Series [7] concerns Sus scrofa. Kind of series: AUC in pig at 5.0 mg/kg, po assessed as fenbendazole sulfone level. To be noted: in vivo. On the set-up: dose 5 mg/kg, route oral. The format is ADME, organism-based, Plasma. Summed up:
as §1

The subject of series [8] is Sus scrofa. Kind of series: AUC in pig at 5.0 mg/kg, po assessed as fenbendazole sulfoxide level. It counts as ADME, organism-based, Plasma. On the set-up: dose 5 mg/kg, route oral. To be noted: in vivo. Summed up:
as §1

Series [9] can be described thus: Tmax in pig at 5.0 mg/kg, po. To be noted: in vivo. On the set-up: dose 5 mg/kg, route oral. It counts as ADME, organism-based, Sus scrofa. In outline: as §1
For series [10], the system named is Sus scrofa. Kind of series: Cmax in pig at 5.0 mg/kg, po assessed as fenbendazole sulfone level. It counts as ADME, organism-based. On the set-up: dose 5 mg/kg, route oral. As to conditions: in vivo. In outline:
as §1

The subject of series [11] is Sus scrofa. The series can be described thus: Tmax in pig at 5.0 mg/kg, po assessed as fenbendazole sulfoxide level. The format is ADME, organism-based. On the set-up: dose 5 mg/kg, route oral. To be noted: in vivo. Summed up: as §1
Series [12] can be described thus: AUC in pig at 5.0 mg/kg, po. It counts as ADME, organism-based, Sus scrofa. On the set-up: dose 5 mg/kg, route oral. As to conditions: plasma. In outline: as §1
For series [13], the system named is Sus scrofa. The series can be described thus: Cmax in pig at 5.0 mg/kg, po assessed as fenbendazole sulfoxide level. The format is ADME, organism-based. On the set-up: dose 5 mg/kg, route oral. As to conditions: in vivo. Summed up: as §1
Series [14] concerns Sus scrofa. The series can be described thus: (§2) AUC in pig at 6.8 mg/kg, po assessed as sodium (2-(methoxycarbonyl)-5-(phenylsulphonyl)-1H-benzo[d]imidazol-1-yl)methyl phosphate level. It counts as ADME, organism-based, Plasma. On the set-up: dose 6.8 mg/kg, route oral. To be noted: in vivo.
Series [15] concerns Sus scrofa. Kind of series: Cmax in pig at 6.8 mg/kg, po. To be noted: in vivo.
Series [16] relates to Sus scrofa. Kind of series: (§3) Tmax in pig at 6.8 mg/kg, po assessed as sodium (2-(methoxycarbonyl)-5-(phenylsulphonyl)-1H-benzo[d]imidazol-1-yl)methyl phosphate level. It counts as ADME, organism-based. On the set-up: dose 6.8 mg/kg, route oral. To be noted: in vivo.
For series [17], the system named is Sus scrofa. Described as §3. It counts as ADME, organism-based. On the set-up: dose 6.8 mg/kg, route oral. To be noted: in vivo. This is another data set of the same source.
The test system of series [18] is Sus scrofa. Kind of series: Cmax in pig at 6.8 mg/kg, po assessed as sodium (2-(methoxycarbonyl)-5-(phenylsulphonyl)-1H-benzo[d]imidazol-1-yl)methyl phosphate. The format is ADME, organism-based. On the set-up: dose 6.8 mg/kg, route oral. To be noted: in vivo.
Series [19] has as its system Sus scrofa. The series is described as §2. It counts as ADME, organism-based, Plasma. On the set-up: dose 6.8 mg/kg, route oral. As to conditions: in vivo. This is another data set of the same source.

The source made the active and inactive calls. The rule behind the calls is not given here.

From ChEMBL document CHEMBL1143169, “Highly water-soluble prodrugs of anthelmintic benzimidazole carbamates: synthesis, pharmacodynamics, and pharmacokinetics” (J Med Chem, 2008) come the findings set out here.

In [1], `COC(=O)Nc1nc2cc([S+]([O-])c3ccccc3)ccc2n1COP(=O)([O-])O.[Na+]` (stereo unspecified) gave a solubility of over 50 mM. The same molecule displayed a Stability in series [2] of over 8 h.
In series [1], `COC(=O)Nc1nc2cc(C(=O)c3ccccc3)ccc2n1COP(=O)([O-])O.[Na+]` returned a solubility of over 50 mM. Also, in series [2], the Stability is over 8 h.
Taken in the same sequence, the figures for `CCCCc1ccc2c(c1)nc(NC(=O)OC)n2COP(=O)([O-])O.[Na+]` were over 50 mM and over 8 h.
As to `CCCSc1ccc2c(c1)nc(NC(=O)OC)n2COP(=O)([O-])O.[Na+]`, the solubility in series [1] was over 50 mM. In addition, the Stability in [2] was over 8 h.
Taken in the same sequence, the figures for `COC(=O)Nc1nc2cc(C(=O)c3ccc(F)cc3)ccc2n1COP(=O)([O-])O.[Na+]` were over 50 mM and over 8 h.
`COC(=O)Nc1nc2cc(Sc3ccccc3)ccc2[nH]1`: the result with Oesophagostomum dentatum [3] and with Oesophagostomum dentatum [4] was Active.
For the molecule `COC(=O)Nc1nc2ccc(Sc3ccccc3)cc2[nH]1` [FENBENDAZOLE], the highest concentration (Cmax) in [5] is 50 ng/mL; in the series with Sus scrofa [10], 380 ng/mL; in the series on Sus scrofa [13] it was 1090 ng/mL. In addition, the Tmax in the series on Sus scrofa [6] was 34 h; in series [9] it was 5.4 h; with Sus scrofa [11], 17 h. In addition, the exposure (AUC) was determined as 12730 ng·h/mL in the series on Sus scrofa [7], 35000 ng·h/mL with Sus scrofa [8] and 310 ng·h/mL in series [12].
As for `COC(=O)Nc1nc2cc(Sc3ccccc3)ccc2n1COP(=O)([O-])O.[Na+]`, the exposure (AUC) with Sus scrofa [14] amounted to 58770 ng·h/mL; with Sus scrofa [19], 31150 ng·h/mL. For the same molecule, the Cmax in the series on Sus scrofa [15] amounted to 1410 ng/mL; in the series with Sus scrofa [18], 780 ng/mL. For the same molecule, the concentration in solution in [1] (solubility) was 130 mM. Besides, the outcome in the series with Oesophagostomum dentatum [3] and in the series on Oesophagostomum dentatum [4] was Active. Also, the Stability in series [2] is over 8 h. Moreover, the Tmax in the series with Sus scrofa [16] was 36 h; with Sus scrofa [17], 15 h.
